Compounds with a hit are over-represented: about 4% of the library has one in this group of screens.
FAS-TE inh – FAS thioesterase domain inhibitors, primary screen, biochemical, fluorescence intensity, uHTS | 360,000 tested, 0.67% active | inhibition, % at 15 µM | recombinant FAS-TE, OMFH fluorogenic substrate, fluorescence endpoint | Fatty acid synthase (Homo sapiens), P49327;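 active means compounds whose normalised, plate-corrected inhibition of enzyme fluorescence in the single-dose primary screen is 50% or more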;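 further: 0% = DMSO with enzyme and 100% = substrate without enzyme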
iPSC survival up – enhancers of single-cell hiPSC survival, primary screen, ATPlite luminescence. 100% = ROCK inhibitor wells, 0% = DMSO. survival enhancement, % at 20 µM. 360,000 tested, 0.044% active. AID 602274, 2012; in the data active means survival enhancement above about 18%;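 further: cells exposed to compounds for 16 hours before the ATP read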
Cardio protect – cardioprotection against H2O2-induced cell death, primary screen, uHTS, H9c2 cells, ATPLite luminescence; AID 588492, 2011; 360,000 tested, 0.63% active; protection from H2O2 cell death, % at 20 µM; H9c2 cardiomyocytes, H2O2 injury protection, 2 h;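 active means compounds giving at least 50% protection of heart cells from peroxide-induced death in the single-dose screen, raw or plate-pattern-corrected value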;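 further: 0% = DMSO wells with peroxide and 100% = DMSO wells without peroxide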
Arrestin-AP2 inh – inhibitors of beta-arrestin/AP2 binding, primary screen, biochemical, GPCR trafficking, flow cytometry; 340,000 tested, 0.31% active; FITC-arrestin peptide / GST-AP2 beads; AP2 beta2 appendage carries R879A mutation; inhibition, % at 10 µM; beta-arrestin 1 C-terminal peptide binding to AP2 beta2-adaptin appendage (human);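 active means inhibition above a set limit, near 3 SD of compounds lacking own fluorescence, cut at about 54% in these data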;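 further: plate controls were DMSO wells for no effect and 5 µM unlabelled arrestin peptide for full effect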
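Material – AP2 appendage R879A on GSH beads · Buffer or medium – PBS with 0.05% Tween 20 and 0.1% BSA · Probe or stimulus – fluorescein-tagged arrestin peptide at 50 nM final · Incubation – compound with beads 12 min RT, then probe 1 h RT · Detection – high-throughput flow cytometry of beads, ex 488, em 535 nm · Evaluation – percent response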
NR3A LBD binder – binders of NR3A ligand-binding domain, primary screen, biophysical, differential scanning fluorimetry, uHTS; Glutamate receptor ionotropic, NMDA 3A (GRIN3A) ligand-binding domain; NR3A LBD differential scanning fluorimetry, Tm shift; 0% = protein alone, 100% = glycine-bound protein; Tm shift relative to glycine control, % at 25 µM; 340,000 tested, 2.5% active;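 active means melting temperature shift of at least 10% of the positive control shift, at one fixed dose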
SENP1 FRET inh – human SENP1 catalytic domain inhibitors, primary screen, biochemical, FRET, uHTS; Sentrin-specific protease 1 (Homo sapiens), Q9P0U3; recombinant SENP1 catalytic domain, CyPet-SUMO1-YPet FRET cleavage; inhibition, % at 10 µM; 360,000 tested, 0.21% active; AID 624204, 2012;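 active means inhibition at least 30% at 10 µM, raw YFP signal under a set limit, fluorescence ratio 0.5 to 1.5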;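 further: 0% = enzyme with DMSO and 100% = no enzyme wells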
Target sequence (Q9P0U3 419-644 limits assumed): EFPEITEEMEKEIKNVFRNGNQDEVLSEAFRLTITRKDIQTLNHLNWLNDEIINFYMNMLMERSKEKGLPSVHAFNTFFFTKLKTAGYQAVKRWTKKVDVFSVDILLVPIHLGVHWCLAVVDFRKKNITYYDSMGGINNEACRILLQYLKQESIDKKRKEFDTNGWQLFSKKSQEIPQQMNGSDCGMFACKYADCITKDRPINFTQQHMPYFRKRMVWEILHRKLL
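material = recombinant human SENP1 catalytic domain, His6-tagged | quantity = 20 pM enzyme | reagent = 25 nM SUMO1 FRET substrate | compound dosing = 10 µM single point, 0.5% DMSO | timing = 50 min enzyme reaction, room temperature, light-protected | detection = FRET, CFP and YFP emission | control set = no-enzyme low, enzyme-DMSO high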
FAS-TE inh conf – FAS thioesterase domain inhibitors, confirmation, biochemical, fluorescence intensity, single concentration. shares compounds with FAS-TE inh. AID 624325, 2012. inhibition, % at 15 µM. 2,300 tested, 45% active. recombinant FAS-TE, OMFH fluorogenic substrate;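 active means compounds inhibiting the enzyme by at least 50% at 15 µM in any one of the replicates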;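 further: 0% = enzyme with DMSO only and 100% = wells lacking enzyme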
Numbers without * were called inactive; nt = no result given.

SMILES	FAS-TE inh	iPSC survival up	Cardio protect	Arrestin-AP2 inh	NR3A LBD binder	SENP1 FRET inh	FAS-TE inh conf
CC(C)C[C@H](NC(=O)c1nc[nH]c1C(=O)NC1CCN(C(=O)OC(C)(C)C)CC1)C(=O)OCc1ccccc1	58*	3	-21	7	0	-2	61*
CC(NC(=O)c1cc([N+](=O)[O-])cc([N+](=O)[O-])c1)c1ccc(-n2ccnc2)cc1 (centres undefined)	59*	0	-4	-13	1	-1	72*
CC(C)Oc1ccc(CN2CCC2(C)C(=O)Nc2cccc(Oc3ccccc3)c2)cc1 (centres undefined)	23	-1	-14	nt	nt	1	nt
COC(=O)[C@@]1(Cc2ccc(OC)cc2)[C@H]2c3cc(C(=O)N4CCCC4)n(Cc4ccsc4Br)c3C[C@H]2CN1C(=O)c1ccccc1	51*	0	nt	nt	nt	-2	23
Cc1cccc(C)c1Cn1c(C)c(C(=O)NCCC#N)sc1=O	-1	3	1	nt	nt	2	nt
COc1ccccc1NC(=O)Cc1nc(=O)[nH]c(=O)[nH]1	-6	0	2	nt	nt	1	nt
CN1CCN(CCC(=O)Nc2ccc(Br)cc2)CC1	-6	0	7	7	-2	-2	nt
COc1ccc2nc(N3CCCCC3)c(/C=C3\SC(=S)NC3=O)cc2c1	62*	-1	-19	-18	-2	92	24
C[C@@H]1CCCCO[C@H](CN(C)C(=O)Cc2ccccc2)[C@@H](C)CN([C@H](C)CO)C(=O)c2cc(N(C)C)ccc2O1	-5	1	0	nt	nt	-1	nt
COc1ccccc1C(=O)NCC(=O)N(C)Cc1nc2ccccc2c(=O)[nH]1	-5	-1	7	nt	nt	2	nt
CCCS(=O)(=O)c1nc(S(=O)(=O)c2ccc(C)cc2)c(N2CCC(O)CC2)s1	0	0	0	-13	0	0	nt
O=C(NCC1CCCCC1)C12CN(Cc3ccccc3)CC1C(c1cccc([N+](=O)[O-])c1)=NO2 (centres undefined)	54*	-2	0	-3	-1	-1	30
CCc1ccc([C@H]2[C@@H]3C(=O)C[C@@H]4C(=O)N(C5CCCCC5)C(=O)[C@@H]4[C@@H]3CN2S(=O)(=O)c2ccc(C)cc2)cc1	72*	-1	0	nt	nt	-5	19
CCCC(=O)Nc1ccc2nc(SCC(=O)Nc3ccc(N4CCOCC4)c(Cl)c3)sc2c1	20	-2	-1	6	2	1	nt
CC(C)Oc1ccc(S(=O)(=O)N2CCOCC2)cc1NC(=O)c1nn(C)c(=O)c2ccccc12	67*	-5	38	-18	-2	1	26
COc1cc2c(cc1NC(=O)c1cc(-c3ccccn3)nc3ccccc13)oc1ccccc12	57*	0	13	-2	-3	3	-5
COC(=O)c1csc(-c2ccc(CO)o2)n1	-1	0	-4	nt	nt	3	nt
COc1ccc(S(=O)(=O)N2CCC(CN3C(=O)c4cccc5cccc(c45)C3=O)CC2)cc1	63*	-2	-6	9	-1	1	25
N#C/C(=C/C1=C(N2CCOCC2)C(=C/c2ccc(Cl)cc2Cl)/CC1)C(=O)Nc1ccccc1F	0	2	-1	6	-1	68	nt
CC(O)(c1ccccc1)c1nc(-c2cccc(C#N)c2)cs1 (centres undefined)	10	-2	-2	nt	nt	1	nt
CCOC(=O)[C@]12CCC=C1N(CCC1=CCCCC1)C(=O)[C@H](CC(=O)N1CCSCC1)C2	-6	-1	nt	nt	nt	2	nt
CC(=O)c1cccc(NC(=O)C2Cc3c(-c4cccc(F)c4)ccnc3O2)c1 (centres undefined)	15	1	-11	nt	nt	0	nt
Cc1ccc(C(=O)Nc2cccc([N+](=O)[O-])c2)cc1S(=O)(=O)Nc1cccc(C(=O)O)c1	7	3	4	7	8	-1	nt

Compound activity from PubChem.
